Measured values published in ChEMBL document CHEMBL1134250, “Inhibition of neuronal nitric oxide synthase by 7-methoxyindazole and related substituted indazoles” (Bioorg Med Chem Lett, 2001).

How the values were obtained:
[1] = target: Nitric oxide synthase 1 (Rattus norvegicus) (UniProt P29476); assay: Ex vivo inhibition of rat cerebellar neuronal nitric oxide synthase after intraperitoneal administration in rats.; format: functional, organism-based; settings: concentration not given here
Procedure, shortened: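 Rats, n=6, received 50 mg/kg ip in arachis oil. Cerebellum removed 30 min later. nNOS activity measured ex vivo as L-[3H]arginine to L-[3H]citrulline conversion. Expressed as % inhibition.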

Mus musculus [2] = assay: Antinociceptive activity in Writhing test in mice(ip) at a dose of 50 mg/kg (p<0.001); format: functional
Nitric oxide synthase 1 [3] = target: T1, Nitric oxide synthase 1 (Rattus norvegicus, UniProt P29476); assay: In vitro inhibitory concentration against rat cerebellar neuronal nitric oxide synthase
[4] = target: Nitric oxide synthase 1 (Rattus norvegicus) (UniProt P29476); assay: In vitro percent inhibition of rat cerebellar neuronal nitric oxide synthase at a concentration of 100 uM
Procedure, shortened: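 Rat cerebellar homogenate nNOS, assayed as L-[3H]arginine to L-[3H]citrulline conversion (1 mM CaCl2, 200 μM β-NADPH, 0.88 μM L-arginine, 0.12 µM L-[3H]arginine, 15 min, 37 °C). Compound at 100 µM in ethanol or DMSO vehicle. Result given as % inhibition.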

Mus musculus [5] = assay: Antinociceptive activity in Writhing test in mice(ip) at a dose of 25 mg/kg (p<0.05); format: functional
Mus musculus [6] = assay: Effect of l-Arginine on Antinociceptive activity in mice(ip) at a dose of 50 mg/kg (p<0.05); format: functional
Mus musculus [7] = assay: Antinociceptive activity in Writhing test in mice(ip) at a dose of 10 mg/kg (p<0.05); format: functional
Nitric oxide synthase 1 [8] = target: T1, Nitric oxide synthase 1; assay: In vitro inhibitory concentration against rat cerebellar neuronal nitric oxide synthase; no effect
Procedure, shortened: (§1)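 Rat cerebellum homogenate nNOS. L-[3H]arginine to L-[3H]citrulline conversion with 1 mM CaCl2, 200 μM β-NADPH, 0.88 μM L-arginine and 0.12 µM L-[3H]arginine, 15 min at 37 °C. Vehicle ethanol or DMSO 0.4–0.8%. IC50 from inhibition curves at 0.1, 1, 10 and 100 µM. Mean ± SEM, 1–6 experiments.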

Nitric oxide synthase 1 [9] = target: T1, Nitric oxide synthase 1; assay: In vitro inhibitory concentration against rat cerebellar neuronal nitric oxide synthase; No effect; procedure, shortened: as §1
Mus musculus [10] = assay: Antinociceptive activity in Writhing test in mice(ip) at a dose of 15 mg/kg (p<0.001)

Chain of Nitric oxide synthase 1 (Rattus norvegicus) (P29476 whole entry): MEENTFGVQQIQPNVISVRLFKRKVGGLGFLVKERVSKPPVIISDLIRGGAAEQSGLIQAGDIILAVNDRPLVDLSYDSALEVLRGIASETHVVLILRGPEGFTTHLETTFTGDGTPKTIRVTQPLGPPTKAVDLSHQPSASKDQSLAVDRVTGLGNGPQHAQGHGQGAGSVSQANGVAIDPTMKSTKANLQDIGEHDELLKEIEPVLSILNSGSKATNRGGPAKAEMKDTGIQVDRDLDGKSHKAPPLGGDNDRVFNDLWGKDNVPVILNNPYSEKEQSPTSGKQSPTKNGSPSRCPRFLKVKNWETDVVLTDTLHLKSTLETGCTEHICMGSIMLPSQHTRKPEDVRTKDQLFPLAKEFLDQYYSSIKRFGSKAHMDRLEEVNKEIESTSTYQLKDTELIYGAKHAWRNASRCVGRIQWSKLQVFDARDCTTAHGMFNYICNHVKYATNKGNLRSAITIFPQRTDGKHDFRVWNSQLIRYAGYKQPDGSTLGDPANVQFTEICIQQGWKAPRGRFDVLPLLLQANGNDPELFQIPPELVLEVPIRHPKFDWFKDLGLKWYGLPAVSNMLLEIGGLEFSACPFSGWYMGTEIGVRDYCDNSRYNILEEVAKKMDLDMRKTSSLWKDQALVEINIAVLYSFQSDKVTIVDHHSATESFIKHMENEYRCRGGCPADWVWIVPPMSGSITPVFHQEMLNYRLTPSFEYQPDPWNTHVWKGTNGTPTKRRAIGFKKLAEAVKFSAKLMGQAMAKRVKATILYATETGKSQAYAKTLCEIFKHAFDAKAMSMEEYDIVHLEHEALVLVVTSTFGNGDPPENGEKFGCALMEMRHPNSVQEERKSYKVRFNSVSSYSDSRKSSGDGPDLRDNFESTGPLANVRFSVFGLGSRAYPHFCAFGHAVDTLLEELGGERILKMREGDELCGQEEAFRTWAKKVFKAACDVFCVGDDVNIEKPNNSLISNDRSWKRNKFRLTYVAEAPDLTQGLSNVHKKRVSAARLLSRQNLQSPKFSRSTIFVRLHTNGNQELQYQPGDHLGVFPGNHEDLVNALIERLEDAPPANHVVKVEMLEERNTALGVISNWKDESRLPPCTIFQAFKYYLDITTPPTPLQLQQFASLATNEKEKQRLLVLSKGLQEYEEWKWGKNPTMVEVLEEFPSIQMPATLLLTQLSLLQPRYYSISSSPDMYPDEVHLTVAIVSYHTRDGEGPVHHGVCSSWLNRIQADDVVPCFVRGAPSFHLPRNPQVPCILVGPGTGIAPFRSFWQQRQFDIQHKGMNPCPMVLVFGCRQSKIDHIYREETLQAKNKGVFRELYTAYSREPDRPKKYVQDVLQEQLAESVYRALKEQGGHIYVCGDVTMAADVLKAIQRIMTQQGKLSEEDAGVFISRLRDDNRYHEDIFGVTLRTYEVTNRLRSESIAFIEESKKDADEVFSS
T1 sequence (P29476 whole entry): as above

Row | IC50 (Nitric oxide synthase 1 [3]) [µM] | inhibition [4] [%] | Structure (SMILES) | further results
1 | – | – | O=[N+]([O-])c1cccc2cn[nH]c12 [7-NITROINDAZOLE] | inhibition [1]: 92%; No. of writhes (Mus musculus [2]): 6.2
2 | > 100 | 25 | COc1ccc2[nH]ncc2c1 | –
3 | 75 | – | Brc1ccc2[nH]ncc2c1 | –
4 | > 100 | 7 | Oc1cccc2cn[nH]c12 | –
5 | – | 0 | c1ccc(COc2cccc3c[nH]nc23)cc1 | IC50 (Nitric oxide synthase 1 [8]): Not Active
6 | 100 | 50 | CCOc1cccc2c[nH]nc12 | –
7 | 30 | – | FC(F)(F)c1ccccc1-n1ccnc1 | inhibition [1]: 45%
8 | > 100 | – | Fc1ccc2[nH]ncc2c1 | –
9 | – | 0 | COc1ccc2c[nH]nc2c1 | IC50 (Nitric oxide synthase 1 [9]): Not Active
10 | 28 | – | Clc1ccc2cn[nH]c2c1 | –
11 | > 100 | 30 | COc1cccc2[nH]ncc12 | –
12 | > 100 | – | Cc1ccc2cn[nH]c2c1 | –
13 | – | 0 | COc1cccc2c(I)[nH]nc12 | IC50 (Nitric oxide synthase 1 [8]): Not Active
14 | – | – | CC(=O)Oc1ccccc1C(=O)O [ASPIRIN] | No. of writhes (Mus musculus [10]): 3.5

Row | Structure (SMILES) | IC50 (Nitric oxide synthase 1 [3]) [µM] | inhibition [4] [%] | further results
15 | COc1cccc2c[nH]nc12 | 6.3 | 80 | No. of writhes (Mus musculus [5]): 12.2; No. of writhes (Mus musculus [6]): 10.6; No. of writhes (Mus musculus [2]): 4.7; No. of writhes (Mus musculus [7]): 15.4
